ChEMBL document CHEMBL4402551 (Eur J Med Chem, 2020)
Activity calls are given as the source filed them. The rule behind the calls is not given here.

Experiments:
Influenza A virus [1] = assay: Antiviral activity against Influenza A virus (A/goose/Guangdong/SH7/2013(H5N1)) infected in chicken embryo fibroblasts assessed as protection against virus-induced cytopathic effect incubated for 48 hrs by CCK8 assay; type: functional, organism-based
Influenza A virus [2] = assay: Antiviral activity against Influenza A virus (A/Chicken/China/415/2013 (H9N2)) infected in chicken embryonated eggs assessed as chicken embryo survival at 10 to 0.156 mM incubated with virus for 1 hr followed by inoculation and measured after 72 hrs relative to control; type: functional
Influenza A virus [3] = assay: Antiviral activity against Influenza A virus (A/Chicken/Hebei/LZF/2014(H5N2)) infected in chicken embryo fibroblasts assessed as protection against virus-induced cytopathic effect incubated for 48 hrs by CCK8 assay; type: functional, organism-based
Influenza A virus [4] = assay: Antiviral activity against Influenza A virus (A/Duck/Guangdong/674/2014(H5N6)) infected in chicken embryo fibroblasts assessed as protection against virus-induced cytopathic effect incubated for 48 hrs by CCK8 assay; type: functional, organism-based
Influenza A virus [5] = assay: Antiviral activity against Influenza A virus (A/Chicken/Hebei/LZF/2014(H5N2)) infected in chicken embryonated eggs assessed as chicken embryo survival at 10 mM incubated with virus for 1 hr followed by inoculation and measured after 72 hrs relative to control; type: functional
[6] = Cytotoxicity against CEF after 48 hrs by CCK8 assay; set-up: species or system Gallus gallus; conditions: chicken, CEF cells
Procedure, shortened: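 Uninfected chicken embryo fibroblasts are given compound, serially diluted 3-fold in DMEM with 1% FBS from a DMSO stock, at 37 °C and 5% CO2 for 48 h. Viability is read as A450 after 90 min with CCK-8 at 37 °C. CC50 is derived as for EC50.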

Influenza A virus [7] = assay: Antiviral activity against Influenza A virus (A/Chicken/Hebei/LZF/2014(H5N2)) infected in chicken embryonated eggs assessed as protection against virus-induced chicken embryo death at 2.5 to 0.156 mM incubated with virus for 1 hr followed by inoculation and measured after 72 hrs; type: functional, organism-based
[8] = Inhibition of Influenza A virus (A/Duck/Guangdong/674/2014(H5N6)) Neuraminidase N6 preincubated for 10 mins followed by MUNANA substrate addition and measured after 40 mins by fluorescence method
Influenza A virus [9] = assay: Antiviral activity against Influenza A virus (A/Chicken/China/415/2013 (H9N2)) infected in chicken embryonated eggs assessed as chicken embryo survival at 10 to 0.625 mM incubated with virus for 1 hr followed by inoculation and measured after 72 hrs relative to control; type: functional

SMILES	IC50 [8] [µM]	further results
CCC(CC)O[C@@H]1C=C(C(=O)NCc2cn(Cc3ccc(Br)cc3)nn2)C[C@H](N)[C@H]1NC(C)=O	0.16	EC50 (Influenza A virus [1]): 2.45 µM; Activity (Influenza A virus [2]): >80%; EC50 (Influenza A virus [3]): 0.43 µM; EC50 (Influenza A virus [4]): 2.8 µM; Activity (Influenza A virus [5]): 20%; CC50 at 48 h [6]: > 1000 µM; Activity (Influenza A virus [7]): inactive
CCC(CC)O[C@@H]1C=C(C(=O)NCCc2cn([C@H]3C[C@H](n4cc(C)c(=O)[nH]c4=O)O[C@@H]3CO)nn2)C[C@H](N)[C@H]1NC(C)=O	> 10	–
CCC(CC)O[C@@H]1C=C(C(=O)NCCc2cn(Cc3ccc([N+](=O)[O-])cc3)nn2)C[C@H](N)[C@H]1NC(C)=O	7.6	–
CCC(CC)O[C@@H]1C=C(C(=O)NC(C)(C)c2cn(Cc3ccc([N+](=O)[O-])cc3)nn2)C[C@H](N)[C@H]1NC(C)=O	> 10	–
CCC(CC)O[C@@H]1C=C(C(=O)NCc2cn(CC(=O)N3CCOCC3)nn2)C[C@H](N)[C@H]1NC(C)=O	0.79	EC50 (Influenza A virus [1]): 3.1 µM; EC50 (Influenza A virus [3]): 1 µM; EC50 (Influenza A virus [4]): 3.78 µM; CC50 at 48 h [6]: > 1000 µM
CCC(CC)O[C@@H]1C=C(C(=O)O)C[C@H](N)[C@H]1NC(C)=O [OSELTAMIVIR CARBOXYLATE]	0.018	Activity (Influenza A virus [9]): >80%; EC50 (Influenza A virus [1]): 0.22 µM; EC50 (Influenza A virus [3]): 0.18 µM; EC50 (Influenza A virus [4]): 0.43 µM; Activity (Influenza A virus [5]): 80%; CC50 at 48 h [6]: > 1000 µM; Activity (Influenza A virus [7]): inactive
CCC(CC)O[C@@H]1C=C(C(=O)NCCc2cn(Cc3ccc(Br)cc3)nn2)C[C@H](N)[C@H]1NC(C)=O	> 10	–
CCC(CC)O[C@@H]1C=C(C(=O)NCc2cn(Cc3ccc([N+](=O)[O-])cc3)nn2)C[C@H](N)[C@H]1NC(C)=O	1.17	–
CCC(CC)O[C@@H]1C=C(C(=O)NCc2cn(Cc3ccc(-c4ccccc4)cc3)nn2)C[C@H](N)[C@H]1NC(C)=O	2.2	–
CCC(CC)O[C@@H]1C=C(C(=O)NCc2cn(Cc3ccccc3Cl)nn2)C[C@H](N)[C@H]1NC(C)=O	0.13	EC50 (Influenza A virus [1]): 3.32 µM; EC50 (Influenza A virus [3]): 0.47 µM; EC50 (Influenza A virus [4]): 8.6 µM; CC50 at 48 h [6]: > 1000 µM
CCC(CC)O[C@@H]1C=C(C(=O)NCc2cn(Cc3cccc(Cl)c3)nn2)C[C@H](N)[C@H]1NC(C)=O	2.56	–
CCC(CC)O[C@@H]1C=C(C(=O)NCc2cn(Cc3ccccc3)nn2)C[C@H](N)[C@H]1NC(C)=O	1	–
CCC(CC)O[C@@H]1C=C(C(=O)NCc2cn(CCc3ccccc3)nn2)C[C@H](N)[C@H]1NC(C)=O	0.57	–
CCC(CC)O[C@@H]1C=C(C(=O)NCc2cn(Cc3ccc(C)cc3)nn2)C[C@H](N)[C@H]1NC(C)=O	5.5	–
CCC(CC)O[C@@H]1C=C(C(=O)NCc2cn(CSc3ccccc3)nn2)C[C@H](N)[C@H]1NC(C)=O	4.59	–
CCC(CC)O[C@@H]1C=C(C(=O)NCc2cn(Cc3cccc([N+](=O)[O-])c3)nn2)C[C@H](N)[C@H]1NC(C)=O	2.85	–
CCC(CC)O[C@@H]1C=C(C(=O)NCc2cn(CC(=O)N3CCCC3)nn2)C[C@H](N)[C@H]1NC(C)=O	1.4	–
CCC(CC)O[C@@H]1C=C(C(=O)NC(C)(C)c2cn([C@H]3C[C@H](n4cc(C)c(=O)[nH]c4=O)O[C@@H]3CO)nn2)C[C@H](N)[C@H]1NC(C)=O	0.58	EC50 (Influenza A virus [1]): 6.28 µM; EC50 (Influenza A virus [3]): 0.53 µM; EC50 (Influenza A virus [4]): > 20 µM; CC50 at 48 h [6]: > 1000 µM
CCC(CC)O[C@@H]1C=C(C(=O)NCc2cn(Cc3ccc(F)cc3)nn2)C[C@H](N)[C@H]1NC(C)=O	3.2	–
CCC(CC)O[C@@H]1C=C(C(=O)NCc2cn(Cc3ccccc3Br)nn2)C[C@H](N)[C@H]1NC(C)=O	> 10	–
CCC(CC)O[C@@H]1C=C(C(=O)NCc2cn(C3CCCCC3)nn2)C[C@H](N)[C@H]1NC(C)=O	2.01	–
CCC(CC)O[C@@H]1C=C(C(=O)NC(C)(C)c2cn(Cc3ccc(Br)cc3)nn2)C[C@H](N)[C@H]1NC(C)=O	> 10	–
CCC(CC)O[C@@H]1C=C(C(=O)NCc2cn([C@H]3C[C@H](n4cc(C)c(=O)[nH]c4=O)O[C@@H]3CO)nn2)C[C@H](N)[C@H]1NC(C)=O	0.29	–
CCC(CC)O[C@@H]1C=C(C(=O)NCc2cn(CCc3ccc(Br)cc3)nn2)C[C@H](N)[C@H]1NC(C)=O	6.34	–
CCC(CC)O[C@@H]1C=C(C(=O)NCc2cn(Cc3ccccc3[N+](=O)[O-])nn2)C[C@H](N)[C@H]1NC(C)=O	> 10	–
CCC(CC)O[C@@H]1C=C(C(=O)NCc2cn(Cc3ccc(Cl)c(F)c3)nn2)C[C@H](N)[C@H]1NC(C)=O	2.8	–
CCC(CC)O[C@@H]1C=C(C(=O)NCc2cn(Cc3cccc(F)c3)nn2)C[C@H](N)[C@H]1NC(C)=O	2	–
